Article PMC9926453 (Medicinal Chemistry Research, 2023)

Tests used:
Format in all cases: cell-based
[1] = system: MCF-7 breast cancer cells; assay: MTT antiproliferative assay, MCF-7; details: Homo sapiens, MCF7, 24 h, read-out: Antiproliferative activity (IC50) MCF-7
How it was run: (§1)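 Cells seeded at 2×10^3 per well and left 24 h to adhere, then exposed to test compound (0–100 µM, final) for 24 h at 37 °C. MTT added for 4 h, a second MTT addition followed by overnight incubation, and absorbance read at 540 nm. Growth compared with untreated cells; IC50 derived from dose-response curves.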

[2] = system: MDA-MB-231 breast cancer cells; assay: MTT antiproliferative assay, MDA-MB-231; details: Homo sapiens, MDA-MB-231, 24 h, read-out: Antiproliferative activity (IC50) MDA-MB-231
How it was run: (§2)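 Cells were seeded at 2×10^3 per well and left to adhere for 24 h. Test compound was then added at 0–100 µM final, and cells were incubated for 24 h at 37 °C. MTT was added for 4 h, […]. Absorbance was read at 540 nm and growth compared with untreated cells. IC50 was taken from a dose-response curve.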

[3] = system: MDA-MB-231/ADR breast cancer cells; assay: MTT antiproliferative assay, MDA-MB-231/ADR; details: Homo sapiens, MDA-MB-231, 24 h, read-out: Antiproliferative activity (IC50) MDA-MB-231/ADR
How it was run: as §2

[4] = MTT cytotoxicity towards normal breast cells; details: human, MCF-10A normal breast cells
[5] = system: normal MCF-10A breast cells; assay: MTT cytotoxicity towards normal breast cells; details: SI: IC50(MCF-10A)/IC50(MCF-7) or IC50(MCF-10A)/IC50(MDA-MB-231)
[6] = system: MCF-7, MDA-MB-231, MCF-7/ADR and MDA-MB-231/ADR breast cancer cell lines; assay: MTT antiproliferative assay, the four breast cancer cell lines taken together; details: Homo sapiens, read-out: IC50 range over the four breast cancer cell lines
How it was run: as §1

Row | SMILES | IC50 [1] | IC50 [2] | IC50 [3] | IC50 at 24 h [4] | Selectivity index (SI) [5] | IC50 [6]
1 | COc1cccc2c1C(=O)c1c(O)c3c(c(O)c1C2=O)C[C@@](O)(C(=O)CO)C[C@@H]3O[C@H]1C[C@H](N)[C@H](O)[C@H](C)O1 [ADR, Adriamycin, reference compound] | 18.9 µM | 3.38 µM | > 100 µM | 68.8 µM | 3.64 | –
2 | C[C@@H]1CC[C@H]2[C@@H](C)C(=O)O[C@@H]3O[C@@]4(C)CC[C@@H]1[C@]32OO4 [ART, Artemisinin, reference compound] | > 100 µM | > 100 µM | > 100 µM | > 100 µM | – | > 100 µM
3 | C[C@H]1[C@@H](O)O[C@@H]2O[C@@]3(C)CC[C@H]4[C@H](C)CC[C@@H]1[C@@]24OO3 [DHA, Dihydroartemisinin, reference compound] | 28.3 µM | 48.8 µM | 82.8 µM | > 100 µM | >3.53 | 14.8 to 82.8 µM
4 | C[C@@H]1CC[C@H]2[C@@H](C)C(OC(=O)CCCN3C(=O)C(=O)c4ccccc43)O[C@@H]3O[C@@]4(C)CC[C@@H]1[C@]32OO4 (stereo partly drawn) [Hybrid 4a, (3R,5aS,6R,8aS,9R,12R,12aR)-3,6,9-trimethyldecahydro-12H-3,12-epoxy[1,2]dioxepino[4,3-i]isochromen-10-yl 4-(2,3-dioxoindolin-1-yl)butanoate] | 13.6 µM | 14.9 µM | 49.6 µM | > 100 µM | >7.33 | –
5 | C[C@@H]1CC[C@H]2[C@@H](C)C(OC(=O)CCCN3C(=O)C(=O)c4cc(F)ccc43)O[C@@H]3O[C@@]4(C)CC[C@@H]1[C@]32OO4 (stereo partly drawn) [Hybrid 4b, (3R,5aS,6R,8aS,9R,12R,12aR)-3,6,9-trimethyldecahydro-12H-3,12-epoxy[1,2]dioxepino[4,3-i]isochromen-10-yl 4-(5-fluoro-2,3-dioxoindolin-1-yl)butanoate] | 13.1 µM | 50 µM | > 100 µM | > 100 µM | >7.62 | –
6 | Cc1ccc2c(c1)C(=O)C(=O)N2CCCC(=O)OC1O[C@@H]2O[C@@]3(C)CC[C@H]4[C@H](C)CC[C@@H]([C@H]1C)[C@@]24OO3 (stereo partly drawn) [Hybrid 4c, (3R,5aS,6R,8aS,9R,12R,12aR)-3,6,9-trimethyldecahydro-12H-3,12-epoxy[1,2]dioxepino[4,3-i]isochromen-10-yl 4-(5-methyl-2,3-dioxoindolin-1-yl)butanoate] | > 100 µM | 32.9 µM | > 100 µM | – | – | –
7 | COc1ccc2c(c1)C(=O)C(=O)N2CCCC(=O)OC1O[C@@H]2O[C@@]3(C)CC[C@H]4[C@H](C)CC[C@@H]([C@H]1C)[C@@]24OO3 (stereo partly drawn) [Hybrid 4d, (3R,5aS,6R,8aS,9R,12R,12aR)-3,6,9-trimethyldecahydro-12H-3,12-epoxy[1,2]dioxepino[4,3-i]isochromen-10-yl 4-(5-methoxy-2,3-dioxoindolin-1-yl)butanoate] | 18.1 µM | 15.1 µM | 20.1 µM | > 100 µM | >5.52 | –
8 | CON=C1C(=O)N(CCCC(=O)OC2O[C@@H]3O[C@@]4(C)CC[C@H]5[C@H](C)CC[C@@H]([C@H]2C)[C@@]35OO4)c2ccccc21 (stereo partly drawn) [Hybrid 5a, (3R,5aS,6R,8aS,9R,12R,12aR)-3,6,9-trimethyldecahydro-12H-3,12-epoxy[1,2]dioxepino[4,3-i]isochromen-10-yl 4-(3-(methoxyimino)-2-oxoindolin-1-yl)butanoate] | 19.1 µM | > 100 µM | 52.2 µM | > 100 µM | >5.23 | –
9 | CCON=C1C(=O)N(CCCC(=O)OC2O[C@@H]3O[C@@]4(C)CC[C@H]5[C@H](C)CC[C@@H]([C@H]2C)[C@@]35OO4)c2ccccc21 (stereo partly drawn) [Hybrid 5b, (3R,5aS,6R,8aS,9R,12R,12aR)-3,6,9-trimethyldecahydro-12H-3,12-epoxy[1,2]dioxepino[4,3-i]isochromen-10-yl 4-(3-(ethoxyimino)-2-oxoindolin-1-yl)butanoate] | 1.27 µM | 15.1 µM | 26.8 µM | > 100 µM | >78.74 | –
10 | C[C@@H]1CC[C@H]2[C@@H](C)C(OC(=O)CCCN3C(=O)C(=NOCc4ccccc4)c4ccccc43)O[C@@H]3O[C@@]4(C)CC[C@@H]1[C@]32OO4 (stereo partly drawn) [Hybrid 5c, (3R,5aS,6R,8aS,9R,12R,12aR)-3,6,9-trimethyldecahydro-12H-3,12-epoxy[1,2]dioxepino[4,3-i]isochromen-10-yl 4-(3-((benzyloxy)imino)-2-oxoindolin-1-yl)butanoate] | > 100 µM | 2.39 µM | 3.95 µM | > 100 µM | – | –
11 | CON=C1C(=O)N(CCCC(=O)OC2O[C@@H]3O[C@@]4(C)CC[C@H]5[C@H](C)CC[C@@H]([C@H]2C)[C@@]35OO4)c2ccc(F)cc21 (stereo partly drawn) [Hybrid 5d, (3R,5aS,6R,8aS,9R,12R,12aR)-3,6,9-trimethyldecahydro-12H-3,12-epoxy[1,2]dioxepino[4,3-i]isochromen-10-yl 4-(3-(methoxyimino)-5-fluoro-2-oxoindolin-1-yl)butanoate] | 6.07 µM | > 100 µM | > 100 µM | > 100 µM | – | –
12 | CCON=C1C(=O)N(CCCC(=O)OC2O[C@@H]3O[C@@]4(C)CC[C@H]5[C@H](C)CC[C@@H]([C@H]2C)[C@@]35OO4)c2ccc(F)cc21 (stereo partly drawn) [Hybrid 5e, (3R,5aS,6R,8aS,9R,12R,12aR)-3,6,9-trimethyldecahydro-12H-3,12-epoxy[1,2]dioxepino[4,3-i]isochromen-10-yl 4-(3-(ethoxyimino)-5-fluoro-2-oxoindolin-1-yl)butanoate] | 15.9 µM | 8.12 µM | > 100 µM | > 100 µM | >6.29 | –
13 | C[C@@H]1CC[C@H]2[C@@H](C)C(OC(=O)CCCN3C(=O)C(=NOCc4ccccc4)c4cc(F)ccc43)O[C@@H]3O[C@@]4(C)CC[C@@H]1[C@]32OO4 (stereo partly drawn) [Hybrid 5f, (3R,5aS,6R,8aS,9R,12R,12aR)-3,6,9-trimethyldecahydro-12H-3,12-epoxy[1,2]dioxepino[4,3-i]isochromen-10-yl 4-(3-((benzyloxy)imino)-5-fluoro-2-oxoindolin-1-yl)butanoate] | 18.3 µM | > 100 µM | > 100 µM | > 100 µM | >5.46 | –
14 | CCON=C1C(=O)N(CCCC(=O)OC2O[C@@H]3O[C@@]4(C)CC[C@H]5[C@H](C)CC[C@@H]([C@H]2C)[C@@]35OO4)c2ccc(C)cc21 (stereo partly drawn) [Hybrid 5g, (3R,5aS,6R,8aS,9R,12R,12aR)-3,6,9-trimethyldecahydro-12H-3,12-epoxy[1,2]dioxepino[4,3-i]isochromen-10-yl 4-(3-(ethoxyimino)-5-methyl-2-oxoindolin-1-yl)butanoate] | > 100 µM | > 100 µM | > 100 µM | – | – | –
15 | Cc1ccc2c(c1)C(=NOCc1ccccc1)C(=O)N2CCCC(=O)OC1O[C@@H]2O[C@@]3(C)CC[C@H]4[C@H](C)CC[C@@H]([C@H]1C)[C@@]24OO3 (stereo partly drawn) [Hybrid 5h, (3R,5aS,6R,8aS,9R,12R,12aR)-3,6,9-trimethyldecahydro-12H-3,12-epoxy[1,2]dioxepino[4,3-i]isochromen-10-yl 4-(3-((benzyloxy)imino)-5-methyl-2-oxoindolin-1-yl)butanoate] | > 100 µM | > 100 µM | > 100 µM | – | – | –
16 | CON=C1C(=O)N(CCCC(=O)OC2O[C@@H]3O[C@@]4(C)CC[C@H]5[C@H](C)CC[C@@H]([C@H]2C)[C@@]35OO4)c2ccc(OC)cc21 (stereo partly drawn) [Hybrid 5i, (3R,5aS,6R,8aS,9R,12R,12aR)-3,6,9-trimethyldecahydro-12H-3,12-epoxy[1,2]dioxepino[4,3-i]isochromen-10-yl 4-(5-methoxy-3-(methoxyimino)-2-oxoindolin-1-yl)butanoate] | > 100 µM | > 100 µM | > 100 µM | – | – | –
17 | CCON=C1C(=O)N(CCCC(=O)OC2O[C@@H]3O[C@@]4(C)CC[C@H]5[C@H](C)CC[C@@H]([C@H]2C)[C@@]35OO4)c2ccc(OC)cc21 (stereo partly drawn) [Hybrid 5j, (3R,5aS,6R,8aS,9R,12R,12aR)-3,6,9-trimethyldecahydro-12H-3,12-epoxy[1,2]dioxepino[4,3-i]isochromen-10-yl 4-(3-(ethoxyimino)-5-methoxy-2-oxoindolin-1-yl)butanoate] | > 100 µM | > 100 µM | > 100 µM | – | – | –
18 | COc1ccc2c(c1)C(=NOCc1ccccc1)C(=O)N2CCCC(=O)OC1O[C@@H]2O[C@@]3(C)CC[C@H]4[C@H](C)CC[C@@H]([C@H]1C)[C@@]24OO3 (stereo partly drawn) [Hybrid 5k, (3R,5aS,6R,8aS,9R,12R,12aR)-3,6,9-trimethyldecahydro-12H-3,12-epoxy[1,2]dioxepino[4,3-i]isochromen-10-yl 4-(3-((benzyloxy)imino)-5-methoxy-2-oxoindolin-1-yl)butanoate] | > 100 µM | > 100 µM | > 100 µM | – | – | –
